Data as given in ChEMBL document CHEMBL1125241, “Structure-activity relationship of quinazolinedione inhibitors of calcium-independent phosphodiesterase” (J Med Chem, 1991).

Legend:
[1] = Inhibition of phosphodiesterase 4 from guinea pig lung; parameters: species or system Cavia porcellus
Method in brief: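 Guinea pig lung was homogenized in Bistris buffer (pH 6.5) with 50 μM final PMSF and centrifuged at 12000g at 4 °C. The supernatant went onto DEAE-Sepharose and was eluted with a 0.05–1.0 M sodium acetate gradient, pooling rolipram-sensitive fractions. The assay used 50 mM Tris/10 mM MgCl₂ (pH 7.5) and 1 μM final [³H]cAMP, with compound added in 4% DMSO, for 10 min at 37 °C. Reaction was stopped by boiling; [³H]5'-AMP was separated on boronate gel and counted. IC₅₀ came from 4 log concentrations, each in triplicate.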

[2] = tested on: Rattus norvegicus; assay: Percentage inhibition of carrageenan-induced rat foot edema at a dose of 32 mg/kg when administered perorally (po).; format: functional
Method in brief: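 Rats were dosed po, and 1 h later 0.05 mL of 2-week-old 1% carrageenan in distilled water was injected into the plantar tissue. Paw volume was measured immediately and 3 h after injection. The increase in foot volume was the individual response.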

[3] = species on record: Mus musculus; assay: Inhibition of reserpine-induced hypothermia in mice by peroral dose; format: functional; conditions: po, read-out: MED
Method in brief: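 Mice were housed at 18–20 °C, given reserpine 2 mg/kg sc, and kept there 18 h. Rectal temperature was then taken, followed by saline or drug po. Temperatures were re-measured, typically at 0.5, 1.0, 2.0 and 14 h. The value is the minimal effective dose (mg/kg po) that inhibits hypothermia.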

[4] = species on record: Mus musculus; assay: Inhibition of immobility in mouse forced swim test by peroral dose; format: functional; conditions: po, read-out: MED
Method in brief: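 Compounds were dissolved in saline and given po to mice at 1 mL/100 g. One hour later, mice were put in 1-L beakers of water at 22–24 °C, deep enough that tails could not touch the bottom. Observation followed a 2-min habituation.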

[5] = tested on: Rattus norvegicus; assay: Percentage inhibition of carrageenan-induced rat foot edema at a dose of […] when administered perorally (po).; format: functional; conditions: dose 3.2 mg/kg

| Structure (SMILES) | IC50 [1] | inhibition in vivo at 32 mg/kg [2] | minimal effective dose [3] | minimal effective dose [4] | inhibition in vivo at […] [5] |
| --- | --- | --- | --- | --- | --- |
| COC(=O)c1cccc(-n2c(=O)n(CC3CCCC3)c(=O)c3cccnc32)c1 | 1.52 µM |  | 3 µg/kg | 1000 µg/kg |  |
| COc1ccc(C2CNC(=O)C2)cc1OC1CCCC1 (stereo not drawn) [ROLIPRAM] | 0.59 µM | 41% | 0.03 µg/kg | 1780 µg/kg |  |
| COC(=O)c1cccc(-n2c(=O)n(CC3CC4CCC3C4)c(=O)c3cccnc32)c1 (stereo not drawn) | 0.89 µM |  | 1 µg/kg | 1000 µg/kg |  |
| CNC(=O)c1cccc(-n2c(=O)n(Cc3ccccc3)c(=O)c3ccccc32)c1 | 21.4 µM |  |  |  |  |
| COC(=O)c1cccc(-n2c(=O)n(Cc3ccccc3)c(=O)c3cccnc32)c1 |  |  | 10 µg/kg | 10 µg/kg | 50% |

The next lines start with results.

| IC50 [1] | Structure (SMILES) | inhibition in vivo at 32 mg/kg [2] | minimal effective dose [3] | minimal effective dose [4] | inhibition in vivo at […] [5] |
| --- | --- | --- | --- | --- | --- |
| > 100 µM | COC(=O)c1cccc(-n2c(=O)[nH]c(=O)c3ccccc32)c1 | 5% | < 320 µg/kg |  |  |
| 0.23 µM | COC(=O)c1cccc(-n2c(=O)n(Cc3ccccc3)c(=O)c3ccccc32)c1 | 25% | 100 µg/kg | > 32000 µg/kg |  |
| 11.4 µM | CCn1c(=O)c2ccccc2n(-c2cccc([N+](=O)[O-])c2)c1=O [NITRAQUAZONE] |  | 1 µg/kg | 3200 µg/kg | 43% |
| 3.8 µM | CCn1c(=O)c2ccccc2n(-c2cccc(C(=O)OC)c2)c1=O | 19% |  |  |  |
| 25.9 µM | CCn1c(=O)c2cccnc2n(-c2cccc(C(=O)OC)c2)c1=O |  |  |  |  |
